pIC50: −log10 of the molar value.
What was measured:
[1] = biological target: Serine/threonine-protein kinase mTOR (Homo sapiens, UniProt P42345); assay: Inhibition of mTOR
LNCaP = assay: Growth inhibition of human LNCap cells; type: functional, cell-based
[2] = biological target: Phosphatidylinositol 4,5-bisphosphate 3-kinase catalytic subunit alpha isoform (Homo sapiens, UniProt P42336); assay: Inhibition of PI3K expressed in Escherichia coli by microtiter plate-based fluorescence polarization assay
Sequence of Phosphatidylinositol 4,5-bisphosphate 3-kinase catalytic subunit alpha isoform (P42336 whole entry, canonical isoform): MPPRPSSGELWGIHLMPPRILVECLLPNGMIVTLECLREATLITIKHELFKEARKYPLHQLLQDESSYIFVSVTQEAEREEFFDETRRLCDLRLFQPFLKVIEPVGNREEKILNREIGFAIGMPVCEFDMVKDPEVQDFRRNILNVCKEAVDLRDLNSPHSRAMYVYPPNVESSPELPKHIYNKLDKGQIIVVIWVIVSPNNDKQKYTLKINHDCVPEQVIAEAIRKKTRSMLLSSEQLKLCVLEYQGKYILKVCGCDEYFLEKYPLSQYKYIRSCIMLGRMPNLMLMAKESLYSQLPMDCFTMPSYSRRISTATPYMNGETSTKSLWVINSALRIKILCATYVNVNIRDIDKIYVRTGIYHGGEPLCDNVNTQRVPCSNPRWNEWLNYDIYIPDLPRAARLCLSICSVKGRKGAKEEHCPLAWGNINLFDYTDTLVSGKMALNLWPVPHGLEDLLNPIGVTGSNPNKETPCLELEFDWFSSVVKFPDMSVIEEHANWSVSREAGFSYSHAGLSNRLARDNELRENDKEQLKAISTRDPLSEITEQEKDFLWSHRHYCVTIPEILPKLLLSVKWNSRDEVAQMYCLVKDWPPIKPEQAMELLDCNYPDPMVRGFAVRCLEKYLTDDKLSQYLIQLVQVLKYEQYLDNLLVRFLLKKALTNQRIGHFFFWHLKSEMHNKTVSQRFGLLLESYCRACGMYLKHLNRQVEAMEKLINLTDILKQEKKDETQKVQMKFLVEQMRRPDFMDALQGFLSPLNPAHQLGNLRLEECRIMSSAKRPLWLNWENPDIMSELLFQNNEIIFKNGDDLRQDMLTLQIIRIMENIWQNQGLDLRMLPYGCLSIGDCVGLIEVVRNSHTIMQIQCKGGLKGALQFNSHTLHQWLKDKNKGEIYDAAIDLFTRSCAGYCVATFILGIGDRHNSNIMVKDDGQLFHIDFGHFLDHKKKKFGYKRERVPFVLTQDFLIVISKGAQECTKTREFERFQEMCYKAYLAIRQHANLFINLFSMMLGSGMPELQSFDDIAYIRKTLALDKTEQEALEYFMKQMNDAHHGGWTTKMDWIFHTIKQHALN
In short: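 Fluorescence polarization assay of PI3K activity with PIP2 substrate. Reactions contained 20 mM Hepes pH 7.5, 2 mM MgCl2, 0.05% CHAPS, 0.01% βME, 20 µM PIP2 and 25 µM ATP, and ran 15–30 min at room temperature. They were stopped with buffer holding 10 nM TAMRA-labeled probe and 40 nM GST-GRP1 (E. coli-expressed detector), then incubated 1–2 h before FP readout.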

[3] = Chemical stability at pH 7.4; type: physicochemical; details: buffer, read-out: Stability
In short: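 Compound was incubated with the dipeptide lysine-phenylalanine at pH 7.4. Half-life of amine adduct formation was measured.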

Row | Compound | pIC50 [1] | pIC50 (LNCaP) | pIC50 [2] | half-life [3] [min]
1 | COC[C@H]1OC(=O)/C(=C/N2CCC(=O)CC2)C2=C(O)C(=O)C3=C([C@H](OC(C)=O)C[C@]4(C)[C@@H](O)CC[C@@H]34)[C@]21C | 6.02 | 6.16 | 7.22 | 
2 | COC[C@H]1OC(=O)/C(=C/N2CCN(C)CC2)C2=C(O)C(=O)C3=C([C@H](OC(C)=O)C[C@]4(C)[C@@H](O)CC[C@@H]34)[C@]21C | 6.08 | 5.96 | 7.05 | 
3 | COC[C@H]1OC(=O)/C(=C/N2CCN(C3CCN(C)CC3)CC2)C2=C(O)C(=O)C3=C([C@H](OC(C)=O)C[C@]4(C)[C@@H](O)CC[C@@H]34)[C@]21C | 6.02 | 6.11 | 7.04 | 
4 | COC[C@H]1OC(=O)/C(=C/N2CCN(CCCN3CCOCC3)CC2)C2=C(O)C(=O)C3=C([C@H](OC(C)=O)C[C@]4(C)[C@@H](O)CC[C@@H]34)[C@]21C | 5.92 | 6.20 | 7.35 | 
5 | CCN(/C=C1/C(=O)O[C@H](COC)[C@@]2(C)C1=C(O)C(=O)C1=C2[C@H](OC(C)=O)C[C@]2(C)[C@@H](O)CC[C@@H]12)CC | 4.85 | 6.80 | 6.42 | 57
6 | COC[C@H]1OC(=O)/C(=C/N(C)CCCC(=O)O)C2=C(O)C(=O)C3=C([C@H](OC(C)=O)C[C@]4(C)[C@@H](O)CC[C@@H]34)[C@]21C | 4.90 | 6.44 | 6.71 | 
7 | COC[C@H]1OC(=O)/C(=C/N(C)CCCN(C)C)C2=C(O)C(=O)C3=C([C@H](O)C[C@]4(C)[C@@H](O)CC[C@@H]34)[C@]21C | < 4.70 | 5.63 | 6.20 | 

Source: ChEMBL document CHEMBL1143164, “Synthesis and structure-activity relationships of ring-opened 17-hydroxywortmannins: potent phosphoinositide 3-kinase inhibitors with improved properties and anticancer efficacy” (J Med Chem, 2008)
